Source: ChEMBL document CHEMBL1128512, “Keto/enol epoxy steroids as HIV-1 Tat inhibitors: structure-activity relationships and pharmacophore localization” (J Med Chem, 1995)

Tests used:
[1] = system: Human immunodeficiency virus 1; assay: Inhibition of HIV replication in H9 cells.; format: functional, organism-based; settings: Human immunodeficiency virus 1, H9
Summary of the method: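 H9 cells (RPMI 1640 + 10% IFCS) infected with HIV-1 IIIB at three virus concentrations (0.5 log10 dilutions; most dilute ~5-10 infectious units/well), seeded 2×10^4 cells/well. 3-5 compound concentrations, 0.5% DMSO final, quadruplicate, 5 days at 37 °C, 5% CO2; media and compound renewed day 3. Day-5 supernatant p24 ELISA; IC50 for ≥2 viral doses, 3-5 assays, mean of n.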

[2] = Therapeutic index, measured by whole cell assay.; settings: read-out: Therapeutic index
Summary of the method: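 Ratio of cytotoxicity IC50 to HIV replication IC50 in H9 cells; cut-off of 3 counts as positive. Toxicity: uninfected H9 at 2×10^4 cells/well, 3-5 compound concentrations in quadruplicate, 5 days at 37 °C, 5% CO2, media and compound renewed day 3, viable cells counted by trypan blue exclusion. Antiviral IC50 from HIV-1 IIIB p24 ELISA at day 5.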

SW480 [3] = assay: The compound was tested for inhibition of HIV-1 replication in SW480 cells using HIV tat assay; Not active at 37 mM; format: functional, cell-based, Homo sapiens
Summary of the method: (§1)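 SW480 colon carcinoma cells at 70-80% confluence, calcium phosphate co-transfected with HIV-1 LTR-CAT (pBennCAT) plus pSV2tat, total DNA adjusted with salmon sperm DNA. Compound (from DMSO stock diluted 100-fold in DMEM + 10% IFCS) added 5 h post-transfection, duplicate wells, 48 h at 37 °C. CAT activity read with [14C]chloramphenicol, 2 h. Selectivity check against SV40-promoter CAT. IC50 from logit dose-response curves, 3-5 experiments, 95% confidence limits.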

SW480 [4] = assay: The compound was tested for inhibition of HIV-1 replication in SW480 cells using HIV tat assay; Not active at 123 mM; format: functional, cell-based, Homo sapiens; summary of the method: as §1
SW480 [5] = assay: The compound was tested for inhibition of HIV-1 replication in SW480 cells using HIV tat assay; Not active at 100 mM; format: functional, cell-based, Homo sapiens; summary of the method: as §1
SW480 [6] = assay: The compound was tested for inhibition of HIV-1 replication in SW480 cells using HIV tat assay; Not active at 80 mM; format: functional, cell-based, Homo sapiens
SW480 [7] = assay: The compound was tested for inhibition of HIV-1 replication in SW480 cells using HIV tat assay; Not active at […]; format: functional, cell-based, Homo sapiens
SW480 [8] = assay: The compound was tested for inhibition of HIV-1 replication in SW480 cells using HIV tat assay; Not active; format: functional, cell-based, Homo sapiens
SW480 [9] = assay: The compound was tested for inhibition of HIV-1 replication in SW480 cells using HIV tat assay; Not active at 90 mM; format: functional, cell-based, Homo sapiens
SW480 [10] = assay: The compound was tested for inhibition of HIV-1 replication in SW480 cells using HIV tat assay; Not active at 32 mM; format: functional, cell-based, Homo sapiens; summary of the method: as §1

Row | Compound | IC50 [1] [µM] | selectivity ratio [2] | other results
1 | C[C@@]12CCCC[C@@]1(O)[C@@H](Cl)C(=O)C(C(N)=O)C2 (some centres not stated) | 9.3 | 2 | –
2 | C[C@@]12CCCC[C@]13O[C@@H]3C(=O)C(C(N)=O)C2 (some centres not stated) | 6.4 | 4.1 | –
3 | COc1ccc(NC(=O)C2CC(C)(C)C3OC3C2=O)cc1 (configuration not stated) | 5.2 | 1.2 | –
4 | COc1ccc(NC(=O)C2CC(C)(C)C=CC2=O)cc1 (configuration not stated) | – | – | IC50 (SW480 [3]): Not Active
5 | CC1(C)C=CC(=O)C(C(=O)Nc2ccccc2)C1 (configuration not stated) | – | – | IC50 (SW480 [4]): Not Active
6 | C[C@@]12CCCCC1=CC(=O)C(C(=O)Nc1ccccc1)C2 (some centres not stated) | – | – | IC50 (SW480 [5]): Not Active
7 | C[C@@]12CCCC[C@]13O[C@@H]3C(=O)C(C(=O)Nc1ccccc1)C2 (some centres not stated) | 2.1 | 3.8 | –
8 | C[C@@]12CCCC[C@]13O[C@@H]3C(=O)C(C#N)C2 (some centres not stated) | 11 | 3 | –
9 | CC1(C)CC(C(=O)Nc2c(Cl)cccc2Cl)C(=O)C2OC21 (configuration not stated) | 2.7 | 2.3 | –
10 | COc1ccc(NC(=O)C2C[C@]3(C)CCCC[C@]34O[C@@H]4C2=O)cc1 (some centres not stated) | 8.5 | 1.3 | –
11 | CC(=O)O[C@H]1CCC2C3CCC4=CC(=O)C(C(N)=O)C[C@]4(C)C3CC[C@@]21C (some centres not stated) | – | – | IC50 (SW480 [6]): Not Active
12 | C[C@]12CCC3C(CC[C@@]45O[C@@H]4C(=O)C(S(C)(=O)=O)C[C@]35C)C1CC[C@@H]2O (some centres not stated) | 1.4 | 3.9 | –
13 | COC(=O)C1C[C@]2(C)[C@H]3CC[C@]4(C)[C@@H](O)CC[C@H]4[C@@H]3CC[C@]23O[C@@H]3C1=O (some centres not stated) | 2.4 | 4.5 | –
14 | C[C@]12CC[C@H]3[C@@H](CC[C@@]45O[C@@H]4C(=O)C(C(N)=O)C[C@]35C)[C@@H]1CC[C@@H]2O (some centres not stated) | 1.2 | 6.5 | –
15 | CC(=O)O[C@H]1CC[C@H]2[C@@H]3CCC4CC(=O)C(C(N)=O)C[C@]4(C)[C@H]3CC[C@]12C (some centres not stated) | – | – | IC50 (SW480 [6]): Not Active
16 | C[C@]12CC[C@H]3[C@@H](CC[C@@]45O[C@@H]4C(=O)C(S(=O)(=O)c4ccccc4)C[C@]35C)[C@@H]1CC[C@@H]2O (some centres not stated) | 1.6 | 2.6 | –
17 | C[C@]12CC[C@H]3[C@@H](CC[C@]45O[C@H]4C(=O)CC[C@]35C)[C@@H]1CC[C@@H]2O | – | – | IC50 (SW480 [7]): Not Active

Row | Compound | IC50 [1] [µM] | selectivity ratio [2] | other results
18 | COC(=O)C1C[C@]2(C)[C@H]3CC[C@]4(C)[C@@H](OC(C)=O)CC[C@H]4[C@@H]3CC[C@]23O[C@@H]3C1=O (some centres not stated) | 1.4 | 3.1 | –
19 | CC(=O)O[C@H]1CC[C@H]2[C@@H]3CC[C@@]45O[C@@H]4C(=O)C(C(N)=O)C[C@]5(C)[C@H]3CC[C@]12C (some centres not stated) | 2.4 | 1.6 | –
20 | CC(=O)O[C@H]1CC[C@H]2[C@@H]3CC[C@@]45O[C@@H]4[C@@H](O)[C@@H](C(N)=O)C[C@]5(C)[C@H]3CC[C@]12C | – | – | IC50 (SW480 [6]): Not Active
21 | CC(=O)O[C@H]1CC[C@H]2[C@@H]3CC[C@@]45O[C@@H]4C(=O)C(S(C)(=O)=O)C[C@]5(C)[C@H]3CC[C@]12C (some centres not stated) | 0.3 | 4.3 | –
22 | C[C@]12CC[C@H]3[C@@H](CC[C@@]45O[C@@H]4[C@H](O)[C@H](C(N)=O)C[C@]35C)[C@@H]1CC[C@@H]2O | – | – | IC50 (SW480 [8]): Not Active
23 | C[C@]12CC[C@H]3[C@@H](CCC4CC(=O)C(C(N)=O)C[C@@]43C)[C@@H]1CC[C@@H]2O (some centres not stated) | – | – | IC50 (SW480 [9]): Not Active
24 | CC(=O)O[C@H]1CC[C@H]2[C@@H]3CC[C@@]45O[C@@H]4[C@H](O)[C@H](C(N)=O)C[C@]5(C)[C@H]3CC[C@]12C | – | – | IC50 (SW480 [6]): Not Active
25 | C[C@]12CCCC[C@@]13O[C@H]3C(=O)C(C(N)=O)C2 (some centres not stated) | 10.3 | 2.6 | –
26 | C[C@@]12CCCC[C@@]1(O)[C@@H](Cl)C(=O)C(C(=O)Nc1ccccc1)C2 (some centres not stated) | 3.3 | 1.9 | –
27 | CC1(C)C=CC(=O)C(C(=O)Nc2c(Cl)cccc2Cl)C1 (configuration not stated) | – | – | IC50 (SW480 [10]): Not Active
28 | C[C@]12CC(C(N)=O)C(=O)C=C1CCC1C2CC[C@@]2(C)C1CC[C@@H]2O (some centres not stated) | – | – | IC50 (SW480 [9]): Not Active
29 | CC1(C)CC(C(=O)Nc2ccccc2)C(=O)C2OC21 (configuration not stated) | 4.3 | 1.4 | –
30 | COc1ccc(NC(=O)C2C[C@]3(C)CCCC[C@@]3(O)[C@@H](Cl)C2=O)cc1 (some centres not stated) | 3.3 | 4.2 | –
31 | C[C@]12CCCC[C@@]13O[C@H]3C(=O)C(C#N)C2 (some centres not stated) | 25.9 | 3.8 | –
32 | COc1ccc(NC(=O)C2C[C@]3(C)CCCCC3CC2=O)cc1 (some centres not stated) | – | – | IC50 (SW480 [5]): Not Active
33 | O=C1CN=C(c2ccc[nH]2)c2cc(Cl)ccc2N1 | 0.6 | – | –
